# Assay results taken from ChEMBL document CHEMBL1130132, “Selective inhibition of neuronal nitric oxide synthase by N omega-nitroarginine-and phenylalanine-containing dipeptides and dipeptide esters” (J Med Chem, 1997).
# Where a SMILES comes first, the peptide text is derived from it. [ ]: non-standard residue; d: D form. The star is where a group is joined. dArg(NO2) = N=C(NCCC[C@@H](N)C(=O)O)N[N+](=O)[O-]; Arg(NO2) = N=C(NCCC[C@H](N)C(=O)O)N[N+](=O)[O-]; OBn = c1ccc(CO*)cc1
# What was measured:
# [1] = target: T1, Nitric oxide synthase 3 (Bos taurus, UniProt P29473); experiment: Inhibition of endothelial isoform of nitric oxide synthase
# T1 sequence (P29473 whole entry): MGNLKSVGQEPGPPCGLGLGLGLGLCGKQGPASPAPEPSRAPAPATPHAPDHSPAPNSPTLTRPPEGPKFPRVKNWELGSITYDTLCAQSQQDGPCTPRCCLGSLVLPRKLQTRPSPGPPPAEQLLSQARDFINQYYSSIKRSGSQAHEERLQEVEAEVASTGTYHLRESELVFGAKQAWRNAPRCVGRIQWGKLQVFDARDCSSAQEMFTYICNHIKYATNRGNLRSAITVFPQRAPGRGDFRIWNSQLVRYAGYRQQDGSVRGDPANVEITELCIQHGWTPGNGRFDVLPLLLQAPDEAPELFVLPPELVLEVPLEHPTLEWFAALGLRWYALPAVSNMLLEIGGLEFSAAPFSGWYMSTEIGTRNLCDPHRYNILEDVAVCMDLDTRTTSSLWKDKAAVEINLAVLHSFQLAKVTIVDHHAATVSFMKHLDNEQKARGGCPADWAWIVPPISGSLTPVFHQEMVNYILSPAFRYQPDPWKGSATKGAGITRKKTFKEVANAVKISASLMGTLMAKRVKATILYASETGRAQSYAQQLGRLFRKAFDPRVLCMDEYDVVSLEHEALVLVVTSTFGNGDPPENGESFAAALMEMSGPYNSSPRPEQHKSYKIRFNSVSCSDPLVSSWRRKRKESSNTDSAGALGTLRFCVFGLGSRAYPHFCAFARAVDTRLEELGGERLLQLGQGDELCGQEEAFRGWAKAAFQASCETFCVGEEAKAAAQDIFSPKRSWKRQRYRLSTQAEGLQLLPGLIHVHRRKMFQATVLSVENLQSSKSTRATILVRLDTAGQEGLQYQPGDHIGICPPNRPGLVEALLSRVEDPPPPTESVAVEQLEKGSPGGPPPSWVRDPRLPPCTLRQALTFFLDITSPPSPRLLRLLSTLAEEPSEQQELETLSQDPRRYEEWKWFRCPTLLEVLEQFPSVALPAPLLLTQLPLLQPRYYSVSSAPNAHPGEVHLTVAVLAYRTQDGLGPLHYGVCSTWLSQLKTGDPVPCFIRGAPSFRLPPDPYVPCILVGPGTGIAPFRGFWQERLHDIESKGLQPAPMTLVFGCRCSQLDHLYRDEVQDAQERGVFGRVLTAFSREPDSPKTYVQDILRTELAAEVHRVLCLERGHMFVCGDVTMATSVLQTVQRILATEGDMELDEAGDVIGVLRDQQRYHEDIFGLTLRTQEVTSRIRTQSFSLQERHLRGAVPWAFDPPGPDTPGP
# Summary of the method: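 eNOS expressed in E. coli, purified and supplemented with L-arginine and BH4 (235 nmol NO/mg/min at 25 °C). NO formation was followed by oxyhemoglobin capture (80 µM) under initial rates in 50 mM Hepes pH 7.5 with 3-25 µM L-arginine, 100 µM DTT, 10 µM CaCl2, 1 µg/mL calmodulin, 5 µM BH4 and 100 µM NADPH. Ki came from Dixon plots with varied substrate and inhibitor.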
# [2] = target: T2, Nitric oxide synthase, inducible (Mus musculus, UniProt P29477); experiment: Inhibition of inducible Nitric Oxide Synthase
# T2 sequence (P29477 whole entry): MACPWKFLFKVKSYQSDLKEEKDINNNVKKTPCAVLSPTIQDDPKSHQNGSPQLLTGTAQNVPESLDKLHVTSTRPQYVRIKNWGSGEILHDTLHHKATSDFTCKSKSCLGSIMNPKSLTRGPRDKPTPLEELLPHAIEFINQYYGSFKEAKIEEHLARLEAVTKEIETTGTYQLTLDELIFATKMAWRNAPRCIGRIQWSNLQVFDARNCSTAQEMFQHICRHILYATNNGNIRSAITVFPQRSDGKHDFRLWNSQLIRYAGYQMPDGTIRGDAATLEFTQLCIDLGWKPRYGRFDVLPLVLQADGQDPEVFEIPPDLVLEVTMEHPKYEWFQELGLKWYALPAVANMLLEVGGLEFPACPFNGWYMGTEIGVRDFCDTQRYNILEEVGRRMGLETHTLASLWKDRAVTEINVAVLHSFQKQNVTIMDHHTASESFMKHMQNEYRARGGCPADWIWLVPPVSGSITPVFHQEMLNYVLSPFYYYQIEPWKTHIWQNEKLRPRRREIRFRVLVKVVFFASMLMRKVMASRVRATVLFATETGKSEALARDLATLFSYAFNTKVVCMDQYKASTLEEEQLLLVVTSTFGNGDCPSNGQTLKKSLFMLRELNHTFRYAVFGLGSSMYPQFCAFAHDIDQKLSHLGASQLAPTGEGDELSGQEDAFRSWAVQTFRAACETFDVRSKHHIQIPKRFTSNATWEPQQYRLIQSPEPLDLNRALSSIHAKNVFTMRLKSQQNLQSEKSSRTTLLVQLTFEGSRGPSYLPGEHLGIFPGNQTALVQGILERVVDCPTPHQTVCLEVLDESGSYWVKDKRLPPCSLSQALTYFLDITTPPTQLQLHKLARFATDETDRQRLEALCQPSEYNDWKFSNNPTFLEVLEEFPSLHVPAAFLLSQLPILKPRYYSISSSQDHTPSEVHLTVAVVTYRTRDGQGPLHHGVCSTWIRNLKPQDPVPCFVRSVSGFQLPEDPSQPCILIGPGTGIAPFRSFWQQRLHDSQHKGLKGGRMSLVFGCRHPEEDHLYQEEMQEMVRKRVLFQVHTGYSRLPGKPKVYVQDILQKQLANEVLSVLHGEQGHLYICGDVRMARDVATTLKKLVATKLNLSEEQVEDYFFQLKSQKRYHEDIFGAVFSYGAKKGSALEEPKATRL
# Summary of the method: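 Purified murine macrophage iNOS expressed in recombinant E. coli (500 nmol NO/mg/min at 30 °C). Initial-rate hemoglobin capture assay in 100 mM Hepes pH 7.5 with 10-60 µM L-arginine, 100 µM DTT, 100 µM NADPH, 6.5 µM BH4 and 3 µM oxyhemoglobin, without added calcium/calmodulin. Ki taken from Dixon plots across varied L-arginine and inhibitor concentrations.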
# [3] = Selectivity for iNOS and eNOS binding, ratio of Ki
# [4] = Selectivity for nNOS and eNOS, ratio of Ki
# [5] = target: Nitric oxide sythases; iNOS & nNOS (Homo sapiens) (UniProt P29475+P35228); experiment: Selectivity for nNOS and iNOS, ratio of Ki; format: protein assay
# Chain of Nitric oxide sythases; iNOS & nNOS (Homo sapiens) (P29475 whole entry, looked up): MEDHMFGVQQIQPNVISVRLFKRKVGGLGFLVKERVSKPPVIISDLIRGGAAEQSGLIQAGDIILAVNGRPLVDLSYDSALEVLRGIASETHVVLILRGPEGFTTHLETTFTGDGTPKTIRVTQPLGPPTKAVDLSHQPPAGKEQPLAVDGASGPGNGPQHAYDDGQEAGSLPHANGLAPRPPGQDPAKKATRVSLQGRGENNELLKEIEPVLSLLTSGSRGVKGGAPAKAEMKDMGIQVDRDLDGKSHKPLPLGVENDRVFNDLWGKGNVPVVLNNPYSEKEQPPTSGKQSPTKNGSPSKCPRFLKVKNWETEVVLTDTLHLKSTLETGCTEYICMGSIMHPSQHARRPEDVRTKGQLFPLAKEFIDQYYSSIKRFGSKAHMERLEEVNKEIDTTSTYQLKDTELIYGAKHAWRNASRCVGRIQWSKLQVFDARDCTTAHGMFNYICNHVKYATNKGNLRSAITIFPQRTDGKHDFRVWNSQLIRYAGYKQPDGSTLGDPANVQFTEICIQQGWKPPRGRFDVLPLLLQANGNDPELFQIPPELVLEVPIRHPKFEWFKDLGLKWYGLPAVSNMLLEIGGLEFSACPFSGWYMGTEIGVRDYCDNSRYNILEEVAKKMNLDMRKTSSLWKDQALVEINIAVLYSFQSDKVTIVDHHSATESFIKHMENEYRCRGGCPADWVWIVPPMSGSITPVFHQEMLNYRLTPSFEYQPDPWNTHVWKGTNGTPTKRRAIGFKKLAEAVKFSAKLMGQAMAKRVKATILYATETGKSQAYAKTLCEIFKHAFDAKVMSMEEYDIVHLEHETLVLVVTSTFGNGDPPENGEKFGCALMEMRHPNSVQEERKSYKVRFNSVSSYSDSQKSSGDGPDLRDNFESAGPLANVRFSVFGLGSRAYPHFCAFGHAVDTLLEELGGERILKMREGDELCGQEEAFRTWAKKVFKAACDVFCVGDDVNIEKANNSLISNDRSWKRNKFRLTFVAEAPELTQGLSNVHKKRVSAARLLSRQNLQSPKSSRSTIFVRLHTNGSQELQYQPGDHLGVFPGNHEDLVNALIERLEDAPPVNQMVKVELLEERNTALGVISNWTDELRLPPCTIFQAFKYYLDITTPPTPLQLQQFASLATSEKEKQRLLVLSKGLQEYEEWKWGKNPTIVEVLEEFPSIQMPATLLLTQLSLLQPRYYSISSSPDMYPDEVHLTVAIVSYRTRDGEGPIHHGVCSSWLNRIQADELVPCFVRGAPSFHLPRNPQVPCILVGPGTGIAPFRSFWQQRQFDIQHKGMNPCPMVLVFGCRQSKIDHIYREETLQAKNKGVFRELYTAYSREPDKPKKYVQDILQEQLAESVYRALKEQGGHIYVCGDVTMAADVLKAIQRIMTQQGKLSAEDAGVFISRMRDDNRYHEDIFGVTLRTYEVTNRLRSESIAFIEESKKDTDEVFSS
# Chain of Nitric oxide sythases; iNOS & nNOS (Homo sapiens) (P35228 whole entry, looked up): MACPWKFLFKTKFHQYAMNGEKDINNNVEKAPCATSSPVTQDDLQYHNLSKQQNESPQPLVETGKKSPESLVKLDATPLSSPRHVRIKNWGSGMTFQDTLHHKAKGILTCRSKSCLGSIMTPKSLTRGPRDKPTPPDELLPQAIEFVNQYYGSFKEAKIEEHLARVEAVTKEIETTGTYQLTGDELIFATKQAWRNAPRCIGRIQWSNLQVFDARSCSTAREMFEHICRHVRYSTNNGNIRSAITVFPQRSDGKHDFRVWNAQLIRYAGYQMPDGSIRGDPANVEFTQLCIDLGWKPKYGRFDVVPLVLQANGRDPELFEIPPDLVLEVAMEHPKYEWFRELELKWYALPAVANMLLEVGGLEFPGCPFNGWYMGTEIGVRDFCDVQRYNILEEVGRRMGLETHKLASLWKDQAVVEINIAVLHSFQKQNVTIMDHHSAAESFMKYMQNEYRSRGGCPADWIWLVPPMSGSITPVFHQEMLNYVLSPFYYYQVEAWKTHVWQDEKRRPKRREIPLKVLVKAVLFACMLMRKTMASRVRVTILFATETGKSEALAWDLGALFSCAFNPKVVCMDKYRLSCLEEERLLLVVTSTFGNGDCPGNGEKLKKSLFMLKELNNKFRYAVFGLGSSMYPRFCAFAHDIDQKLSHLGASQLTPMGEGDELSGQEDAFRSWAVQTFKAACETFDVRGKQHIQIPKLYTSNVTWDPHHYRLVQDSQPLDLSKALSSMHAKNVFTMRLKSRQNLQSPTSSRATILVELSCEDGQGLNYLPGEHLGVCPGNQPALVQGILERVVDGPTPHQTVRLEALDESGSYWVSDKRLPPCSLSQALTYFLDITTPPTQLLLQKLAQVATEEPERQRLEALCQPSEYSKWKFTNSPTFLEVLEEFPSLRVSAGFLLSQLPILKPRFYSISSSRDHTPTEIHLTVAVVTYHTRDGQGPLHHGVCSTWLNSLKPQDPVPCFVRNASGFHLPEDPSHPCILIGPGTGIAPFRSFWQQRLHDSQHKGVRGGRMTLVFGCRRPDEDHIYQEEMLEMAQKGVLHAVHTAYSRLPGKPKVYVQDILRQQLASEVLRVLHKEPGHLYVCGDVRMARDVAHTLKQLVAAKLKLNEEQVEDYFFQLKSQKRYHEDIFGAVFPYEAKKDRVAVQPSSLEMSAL
Compound,Ki [1],Ki [2],Selectivity [3],Selectivity [4],Selectivity [5]
COC(=O)[C@H](Cc1ccccc1)NC(=O)[C@@H](N)CCC/N=C(\N)N[N+](=O)[O-],400 µM,45 µM,,,
N=C(NCCC[C@H](NC(=O)[C@@H](N)Cc1ccccc1)C(=O)O)N[N+](=O)[O-] (H-Phe-[Arg(NO2)]-OH),490 µM,93 µM,,,
N/C(=N\CCC[C@@H](NC(=O)[C@H](N)Cc1ccccc1)C(=O)O)N[N+](=O)[O-] (H-[dF]-[dArg(NO2)]-OH),90 µM,13600 µM,0.0066,5.3,800
COC(=O)[C@@H](CCCNC(=N)N[N+](=O)[O-])NC(=O)[C@H](N)Cc1ccccc1 [listing 1 of 2 here],5 µM,3600 µM,,,
COC(=O)[C@H](CCC/N=C(\N)N[N+](=O)[O-])NC(=O)[C@@H](N)Cc1ccccc1,1350 µM,204 µM,6.6,3.6,0.55
N/C(=N\CCC[C@H](N)C(=O)N[C@@H](Cc1ccccc1)C(=O)OCc1ccccc1)N[N+](=O)[O-],125 µM,18 µM,6.9,2.3,0.33
COC(=O)[C@@H](Cc1ccccc1)NC(=O)[C@H](N)CCCNC(=N)N[N+](=O)[O-],375 µM,6500 µM,,,
COC(=O)[C@@H](CCCNC(=N)N[N+](=O)[O-])NC(=O)[C@H](N)Cc1ccccc1 [listing 2 of 2 here],8500 µM,1200 µM,,,
COC(=O)[C@@H](Cc1ccccc1)NC(=O)[C@@H](N)CCC/N=C(\N)N[N+](=O)[O-],525 µM,100 µM,5.3,5.7,1.1
COC(=O)[C@@H](CCC/N=C(\N)N[N+](=O)[O-])NC(=O)[C@@H](N)Cc1ccccc1,150 µM,7500 µM,0.02,1.7,83.3
N/C(=N\CCC[C@H](NC(=O)[C@@H](N)Cc1ccccc1)C(=O)OCc1ccccc1)N[N+](=O)[O-] (H-Phe-[Arg(NO2)]-OBn),250 µM,45 µM,5.6,2.3,0.41
N/C(=N\CCC[C@H](NC(=O)[C@@H](N)Cc1ccccc1)C(=O)O)N[N+](=O)[O-] (H-Phe-[Arg(NO2)]-OH),,,5.3,3.5,0.66
N/C(=N\CCC[C@H](N)C(=O)N[C@@H](Cc1ccccc1)C(=O)O)N[N+](=O)[O-],395 µM,160 µM,2.5,21.9,8.9
COC(=O)[C@@H](Cc1ccccc1)NC(=O)[C@H](N)CCC/N=C(\N)N[N+](=O)[O-],,,0.058,2.5,43.3
